We go through 23 compounds from ChEMBL document CHEMBL4385610, “Selective Inhibition of Histone Deacetylase 10: Hydrogen Bonding to the Gatekeeper Residue is Implicated” (J Med Chem, 2019).

In assay [1] the target is T1, Polyamine deacetylase HDAC10 (Homo sapiens, UniProt Q969S8).
T1 sequence (Q969S8 whole entry): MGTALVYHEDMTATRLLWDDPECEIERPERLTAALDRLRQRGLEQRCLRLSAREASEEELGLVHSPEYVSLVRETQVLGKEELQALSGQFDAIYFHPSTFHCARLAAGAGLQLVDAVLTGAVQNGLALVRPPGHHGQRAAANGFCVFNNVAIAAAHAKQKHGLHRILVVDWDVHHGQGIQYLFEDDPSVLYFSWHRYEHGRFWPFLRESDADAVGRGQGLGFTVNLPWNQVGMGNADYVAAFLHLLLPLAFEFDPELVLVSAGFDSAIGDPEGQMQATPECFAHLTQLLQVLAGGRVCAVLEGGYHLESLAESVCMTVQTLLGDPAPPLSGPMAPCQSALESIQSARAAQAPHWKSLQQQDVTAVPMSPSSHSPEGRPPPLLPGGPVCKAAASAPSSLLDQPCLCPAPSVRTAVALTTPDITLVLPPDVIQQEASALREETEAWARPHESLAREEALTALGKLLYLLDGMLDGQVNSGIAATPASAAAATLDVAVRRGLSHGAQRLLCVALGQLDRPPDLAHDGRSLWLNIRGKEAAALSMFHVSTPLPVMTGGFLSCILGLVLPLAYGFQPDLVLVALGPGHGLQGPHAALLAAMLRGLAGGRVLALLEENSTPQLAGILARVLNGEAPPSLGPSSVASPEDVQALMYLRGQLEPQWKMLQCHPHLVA
Nature of the assay: Inhibition of tubastatin-Alexa647-tracer binding to recombinant GST-tagged HDAC10 (unknown origin) measured after 1 hr by TR-FRET assay.

For assay [2], the target named is T2, Protein deacetylase HDAC6 (Homo sapiens, UniProt Q9UBN7).
T2 sequence (Q9UBN7 whole entry): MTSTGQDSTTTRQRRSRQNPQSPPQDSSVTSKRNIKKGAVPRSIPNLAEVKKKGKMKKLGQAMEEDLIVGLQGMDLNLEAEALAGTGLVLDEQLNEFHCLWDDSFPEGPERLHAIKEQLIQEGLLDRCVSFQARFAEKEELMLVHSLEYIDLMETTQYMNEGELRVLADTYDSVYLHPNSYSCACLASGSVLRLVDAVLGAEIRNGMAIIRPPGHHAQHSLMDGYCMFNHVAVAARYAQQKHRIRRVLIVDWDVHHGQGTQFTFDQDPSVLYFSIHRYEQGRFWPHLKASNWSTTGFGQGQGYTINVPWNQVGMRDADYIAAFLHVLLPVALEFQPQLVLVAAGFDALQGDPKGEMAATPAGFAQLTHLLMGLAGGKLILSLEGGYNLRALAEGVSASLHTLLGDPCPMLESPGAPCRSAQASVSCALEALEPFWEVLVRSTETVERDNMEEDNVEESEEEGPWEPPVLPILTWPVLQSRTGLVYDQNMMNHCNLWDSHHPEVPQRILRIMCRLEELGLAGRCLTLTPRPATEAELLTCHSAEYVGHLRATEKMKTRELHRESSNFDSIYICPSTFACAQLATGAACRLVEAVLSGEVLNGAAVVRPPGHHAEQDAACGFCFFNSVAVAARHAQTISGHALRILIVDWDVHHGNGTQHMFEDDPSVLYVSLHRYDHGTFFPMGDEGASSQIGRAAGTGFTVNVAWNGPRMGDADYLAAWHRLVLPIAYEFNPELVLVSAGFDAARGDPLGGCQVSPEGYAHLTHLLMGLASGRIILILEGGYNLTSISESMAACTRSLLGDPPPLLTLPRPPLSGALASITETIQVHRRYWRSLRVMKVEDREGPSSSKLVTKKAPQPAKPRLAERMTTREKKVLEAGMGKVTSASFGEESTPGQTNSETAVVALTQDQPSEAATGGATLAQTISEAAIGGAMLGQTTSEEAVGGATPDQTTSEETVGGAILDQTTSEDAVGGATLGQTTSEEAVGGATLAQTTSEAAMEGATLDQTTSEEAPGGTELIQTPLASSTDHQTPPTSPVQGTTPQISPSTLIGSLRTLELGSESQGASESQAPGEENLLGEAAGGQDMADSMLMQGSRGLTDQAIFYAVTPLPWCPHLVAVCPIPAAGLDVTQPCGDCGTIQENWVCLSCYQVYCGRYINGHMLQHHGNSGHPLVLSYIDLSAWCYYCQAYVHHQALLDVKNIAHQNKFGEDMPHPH
The assay can be described thus: Inhibition of dye-labeled tracer binding to HDAC6 (unknown origin) transfected in human HeLa cells measured after 2 hrs by nano-luciferase reporter gene-based BRET assay. The class given is cell-based. In short, it runs like this:
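Live-cell target engagement by BRET: cells overexpressing nano-luciferase-tagged HDAC6 or HDAC10 are given a dye-labelled tracer and the nano-luciferase substrate, and a competing binder disrupts BRET. pIC50 comes from pooled data of two biological replicates, each run in triplicate. The selectivity fold is taken from the HDAC10 and HDAC6 BRET values.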
On the technique in general: Reporter assays use an easily measured gene product as a stand-in for the process of interest.

Assay [3] addresses T1, Polyamine deacetylase HDAC10. Nature of the assay: Inhibition of dye-labeled tracer binding to HDAC10 (unknown origin) transfected in human HeLa cells measured after 2 hrs by nano-luciferase reporter gene-based BRET assay. The class given is cell-based.
In assay [4] the target is T3, Histone deacetylase 8 (Homo sapiens, UniProt Q9BY41).
T3 sequence (Q9BY41 whole entry): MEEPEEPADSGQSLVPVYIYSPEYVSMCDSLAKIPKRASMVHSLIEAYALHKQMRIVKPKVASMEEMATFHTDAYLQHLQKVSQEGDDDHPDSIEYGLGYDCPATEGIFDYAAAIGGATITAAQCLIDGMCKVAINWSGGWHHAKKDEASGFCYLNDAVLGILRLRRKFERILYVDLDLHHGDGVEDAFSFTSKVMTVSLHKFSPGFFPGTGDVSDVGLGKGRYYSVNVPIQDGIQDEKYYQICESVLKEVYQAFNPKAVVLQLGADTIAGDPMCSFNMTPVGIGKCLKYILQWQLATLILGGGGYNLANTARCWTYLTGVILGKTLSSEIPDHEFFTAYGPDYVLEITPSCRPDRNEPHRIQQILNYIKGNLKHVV
Nature of the assay: Inhibition of recombinant human full length C-terminal His-tagged HDAC8 expressed in baculovirus infected insect cells measured after 40 mins by HDAC-Glo1/2 luminescent assay.

The target in assay [5] is Histone deacetylase 1 (Homo sapiens, UniProt Q13547). Nature of the assay: Inhibition of recombinant full-length C-terminal FLAG-fused/His-tagged human HDAC1 expressed in baculovirus infected Sf9 insect cells measured after 40 mins by HDAC-Glo1/2 luminescent assay.
The target of assay [6] is Histone deacetylase 3/Nuclear receptor corepressor 2 (HDAC3/NCoR2) (Homo sapiens, UniProt O15379). Nature of the assay: Inhibition of human recombinant full length C-terminal His-tagged HDAC3 (1 to 428 residues)/N-terminal GST-tagged NCOR2 (395 to 489 residues) expressed in baculovirus infected insect cells measured after 40 mins by HDAC-Glo1/2 luminescent assay.
The target in assay [7] is Histone deacetylase 2 (Homo sapiens, UniProt Q92769). Nature of the assay: Inhibition of recombinant full-length C-terminal His-tagged human HDAC2 expressed in baculovirus infected Sf9 insect cells measured after 40 mins by HDAC-Glo1/2 luminescent assay. The class given is cell-based.
Assay [8] addresses T4, Protein deacetylase HDAC6 (Homo sapiens) (UniProt Q9UBN7).
T4 sequence (whole entry): T2 sequence (Q9UBN7 whole entry)
Nature of the assay: Inhibition of HDAC6 in human BE(2)-C cells assessed as increase in tubulin acetylation at 10 uM measured after 24 hrs by Western blot analysis. The class given is cell-based. In short, it runs like this:
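In the neuroblastoma BE(2)-C line, HDAC6 inhibition is read as tubulin acetylation by Western blot, comparing acetylated tubulin with total tubulin.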
A general note: A western blot detects proteins with antibodies after separation by electrophoresis.

Structures are written as SMILES. Activity calls are given as the source filed them. No cut-off for these calls is given here. Where only a bound is given, the exact number is not on record here.

Chain of Histone deacetylase 3/Nuclear receptor corepressor 2 (HDAC3/NCoR2) (O15379 whole entry, the tested form may be a part): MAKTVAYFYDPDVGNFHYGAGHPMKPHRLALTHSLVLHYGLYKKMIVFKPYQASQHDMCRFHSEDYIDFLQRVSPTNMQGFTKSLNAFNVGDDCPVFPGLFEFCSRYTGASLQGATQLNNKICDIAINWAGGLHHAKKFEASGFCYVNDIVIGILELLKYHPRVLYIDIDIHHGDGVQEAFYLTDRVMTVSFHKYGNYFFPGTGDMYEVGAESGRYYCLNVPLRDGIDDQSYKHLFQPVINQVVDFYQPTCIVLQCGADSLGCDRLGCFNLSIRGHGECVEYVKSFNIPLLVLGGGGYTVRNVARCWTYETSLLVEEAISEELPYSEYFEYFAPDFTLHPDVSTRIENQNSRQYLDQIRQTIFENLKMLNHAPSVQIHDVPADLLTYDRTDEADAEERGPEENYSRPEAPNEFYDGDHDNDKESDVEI
Chain of Histone deacetylase 3/Nuclear receptor corepressor 2 (HDAC3/NCoR2) (Q9Y618 whole entry, further chain, the tested form may be a part): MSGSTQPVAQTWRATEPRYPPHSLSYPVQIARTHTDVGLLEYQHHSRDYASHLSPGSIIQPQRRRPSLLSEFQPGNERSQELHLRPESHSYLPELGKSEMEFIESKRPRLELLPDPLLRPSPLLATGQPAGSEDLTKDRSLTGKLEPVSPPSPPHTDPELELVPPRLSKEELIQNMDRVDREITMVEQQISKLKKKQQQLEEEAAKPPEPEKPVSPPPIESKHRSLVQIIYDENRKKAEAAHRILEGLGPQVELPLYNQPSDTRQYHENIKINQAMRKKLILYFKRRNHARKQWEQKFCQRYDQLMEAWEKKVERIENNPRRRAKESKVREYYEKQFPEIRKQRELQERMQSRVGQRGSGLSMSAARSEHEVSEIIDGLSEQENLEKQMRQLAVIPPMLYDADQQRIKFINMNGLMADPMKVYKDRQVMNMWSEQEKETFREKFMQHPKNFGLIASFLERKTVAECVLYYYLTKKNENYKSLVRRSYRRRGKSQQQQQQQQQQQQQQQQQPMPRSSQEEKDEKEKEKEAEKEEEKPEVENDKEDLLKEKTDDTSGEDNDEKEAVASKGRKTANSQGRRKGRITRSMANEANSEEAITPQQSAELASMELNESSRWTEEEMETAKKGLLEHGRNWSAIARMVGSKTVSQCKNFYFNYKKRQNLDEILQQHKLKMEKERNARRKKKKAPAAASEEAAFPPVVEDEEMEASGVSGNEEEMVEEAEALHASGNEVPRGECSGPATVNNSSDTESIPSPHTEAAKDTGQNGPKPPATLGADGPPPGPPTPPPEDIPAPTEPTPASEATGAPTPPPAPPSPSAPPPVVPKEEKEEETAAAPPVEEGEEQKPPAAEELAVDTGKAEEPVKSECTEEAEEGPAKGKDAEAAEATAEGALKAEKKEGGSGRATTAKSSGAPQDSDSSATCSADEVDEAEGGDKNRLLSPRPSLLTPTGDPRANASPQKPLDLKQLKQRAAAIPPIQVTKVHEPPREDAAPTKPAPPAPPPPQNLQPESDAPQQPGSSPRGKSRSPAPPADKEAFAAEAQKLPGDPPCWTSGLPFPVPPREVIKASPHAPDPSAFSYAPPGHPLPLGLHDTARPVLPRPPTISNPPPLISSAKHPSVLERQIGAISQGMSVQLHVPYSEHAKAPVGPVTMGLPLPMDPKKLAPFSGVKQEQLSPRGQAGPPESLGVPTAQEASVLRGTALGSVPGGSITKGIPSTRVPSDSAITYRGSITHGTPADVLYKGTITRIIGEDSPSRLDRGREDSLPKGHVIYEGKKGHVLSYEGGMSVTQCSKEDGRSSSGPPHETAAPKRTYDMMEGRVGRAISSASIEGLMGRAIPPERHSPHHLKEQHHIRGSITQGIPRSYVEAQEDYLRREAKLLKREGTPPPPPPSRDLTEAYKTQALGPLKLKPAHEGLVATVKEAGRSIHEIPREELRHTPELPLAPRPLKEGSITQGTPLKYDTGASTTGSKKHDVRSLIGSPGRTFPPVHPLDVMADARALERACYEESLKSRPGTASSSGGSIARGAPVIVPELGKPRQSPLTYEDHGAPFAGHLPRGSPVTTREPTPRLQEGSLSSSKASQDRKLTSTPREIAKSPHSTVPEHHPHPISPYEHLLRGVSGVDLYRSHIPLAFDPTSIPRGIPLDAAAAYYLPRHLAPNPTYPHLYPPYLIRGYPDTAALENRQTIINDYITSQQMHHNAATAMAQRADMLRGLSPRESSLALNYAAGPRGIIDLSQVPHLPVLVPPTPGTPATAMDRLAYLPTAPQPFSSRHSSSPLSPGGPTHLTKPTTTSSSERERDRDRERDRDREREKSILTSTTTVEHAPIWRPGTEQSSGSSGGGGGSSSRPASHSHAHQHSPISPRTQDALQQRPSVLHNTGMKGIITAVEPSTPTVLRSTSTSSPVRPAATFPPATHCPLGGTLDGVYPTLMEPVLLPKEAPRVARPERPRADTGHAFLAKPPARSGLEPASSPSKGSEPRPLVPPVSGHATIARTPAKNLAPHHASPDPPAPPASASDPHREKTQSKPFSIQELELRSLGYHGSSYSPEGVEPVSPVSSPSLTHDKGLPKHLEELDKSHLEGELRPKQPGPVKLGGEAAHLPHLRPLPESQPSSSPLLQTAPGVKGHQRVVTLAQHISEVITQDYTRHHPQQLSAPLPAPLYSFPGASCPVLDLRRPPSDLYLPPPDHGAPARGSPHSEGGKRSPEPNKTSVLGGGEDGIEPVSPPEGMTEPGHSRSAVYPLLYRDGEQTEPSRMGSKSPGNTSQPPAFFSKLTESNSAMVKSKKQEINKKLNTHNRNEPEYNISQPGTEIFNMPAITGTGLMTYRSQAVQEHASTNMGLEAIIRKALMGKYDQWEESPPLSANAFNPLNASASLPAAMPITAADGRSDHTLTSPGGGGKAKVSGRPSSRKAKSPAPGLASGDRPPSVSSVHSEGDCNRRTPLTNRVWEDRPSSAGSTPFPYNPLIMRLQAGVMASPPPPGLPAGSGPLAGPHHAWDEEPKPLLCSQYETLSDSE
Chain of Histone deacetylase 2 (Q92769 whole entry): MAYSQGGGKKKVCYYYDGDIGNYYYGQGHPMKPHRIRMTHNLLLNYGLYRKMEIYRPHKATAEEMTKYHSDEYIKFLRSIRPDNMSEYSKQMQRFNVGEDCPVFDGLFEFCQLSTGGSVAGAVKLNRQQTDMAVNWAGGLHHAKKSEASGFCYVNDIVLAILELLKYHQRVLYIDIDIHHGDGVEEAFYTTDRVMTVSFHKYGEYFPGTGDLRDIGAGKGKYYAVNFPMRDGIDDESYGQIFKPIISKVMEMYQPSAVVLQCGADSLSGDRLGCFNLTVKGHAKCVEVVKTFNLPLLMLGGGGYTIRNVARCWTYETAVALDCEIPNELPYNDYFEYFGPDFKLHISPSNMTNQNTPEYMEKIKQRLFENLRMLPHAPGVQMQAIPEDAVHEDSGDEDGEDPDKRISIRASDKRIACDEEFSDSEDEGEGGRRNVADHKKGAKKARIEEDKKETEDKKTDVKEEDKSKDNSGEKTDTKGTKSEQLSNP
Chain of Histone deacetylase 1 (Q13547 whole entry, the tested form may be a part): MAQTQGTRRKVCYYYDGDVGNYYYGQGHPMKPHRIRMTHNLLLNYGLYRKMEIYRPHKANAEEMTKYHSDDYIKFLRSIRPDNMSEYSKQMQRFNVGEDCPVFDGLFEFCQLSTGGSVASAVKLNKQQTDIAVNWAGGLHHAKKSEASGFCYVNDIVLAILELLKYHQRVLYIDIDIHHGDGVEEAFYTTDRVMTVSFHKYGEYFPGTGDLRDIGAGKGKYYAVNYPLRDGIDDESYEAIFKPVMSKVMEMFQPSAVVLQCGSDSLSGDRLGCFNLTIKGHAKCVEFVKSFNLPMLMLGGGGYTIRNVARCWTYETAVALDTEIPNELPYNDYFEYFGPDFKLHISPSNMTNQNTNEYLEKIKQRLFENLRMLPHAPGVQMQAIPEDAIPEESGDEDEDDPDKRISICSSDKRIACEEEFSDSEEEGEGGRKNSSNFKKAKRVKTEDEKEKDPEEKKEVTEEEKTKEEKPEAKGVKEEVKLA

For orientation: IC50 means the point on the concentration scale where inhibition reaches its midpoint. Consider `O=C(NO)c1ccc(Cn2ccc3ccccc32)cc1`, for which the IC50 in assay [1] was 0.0631 µM; in assay [2] it was 0.0631 µM; in assay [3], 0.158 µM.

With `CC(=O)N1CCc2c(c3ccccc3n2Cc2ccc(C(=O)NO)cc2)C1`, the IC50 in assay [1] is 0.501 µM; in assay [2] it was 0.0794 µM; in assay [3], 2 µM.

For `O=C(NO)c1ccc(Cn2cc(CCO)c3ccccc32)cc1`, the results for the IC50 in assay [1], in assay [2] and in assay [3] were 0.0794 µM, 0.0316 µM and 0.2 µM, respectively.

Turning to `O=C(NO)c1ccc(Cn2c3c(c4ccccc42)COCC3)cc1`, the IC50 was 0.794 µM in assay [4]; 1.58 µM in assay [5]; 0.631 µM in assay [1]; 1.26 µM in assay [6]; 7.94 µM in assay [7]; 0.02 µM in assay [2]. Moreover, in assay [3], the IC50 is 1 µM.

For the compound `COCCc1cn(Cc2ccc(C(=O)NO)cc2)c2ccccc12`, the IC50 in assay [1] is 0.126 µM; in assay [2], 0.0631 µM; in assay [3], 0.2 µM.

Take `O=C(NO)c1ccc(Cn2c3c(c4ccccc42)CSCC3)cc1`: the figures for the IC50 in assay [1], in assay [2] and in assay [3] were 0.316 µM, 0.126 µM and 0.398 µM, respectively.

`O=C(NO)c1ccc(Cn2c3c(c4ccccc42)CCCC3)cc1`: the figures for the IC50 in assay [1], in assay [2] and in assay [3] were 1 µM, 0.0631 µM and 2.51 µM, respectively.

As to `O=C(NO)c1ccc(Cn2cc(CN3CCCC3)c3ccccc32)cc1`, the IC50 in assay [4] is 0.316 µM; in assay [5], 0.794 µM; in assay [1] it was 0.00398 µM; in assay [6] it was 0.398 µM; in assay [7], 6.31 µM; in assay [2], 0.158 µM. The compound also showed an IC50 in assay [3] of 0.00398 µM.

On to `Cn1cc(CNCC2CCN(c3ncc(C(=O)NO)cn3)CC2)c2ccccc21` [QUISINOSTAT], for which the values for the IC50 in assay [1] and in assay [3] were 0.01 µM and 0.0398 µM, respectively.

Turning to `Cn1cncc1-c1cn(Cc2ccc(C(=O)NO)cc2)c2ccccc12`, the IC50 in assay [4] was 0.398 µM; in assay [5], 0.631 µM; in assay [1] it was 0.0251 µM; in assay [6] it was 0.501 µM; in assay [7], 3.16 µM; in assay [2], 0.0794 µM. Moreover, the IC50 in assay [3] is 0.0501 µM.

On to `Cc1c(C)n(Cc2ccc(C(=O)NO)cc2)c2ccccc12`, for which the IC50 was 1.58 µM in assay [4]; 2.51 µM in assay [5]; 0.316 µM in assay [1]; 3.16 µM in assay [6]; 12.6 µM in assay [7]; 0.0316 µM in assay [2]. In assay [3], this compound had an IC50 of 0.631 µM.

On to `CN1CCc2c(n(Cc3ccc(C(=O)NO)cc3)c3ccccc23)C1`, for which the IC50 is 3.98 µM in assay [4]; 3.16 µM in assay [5]; 0.2 µM in assay [1]; 3.98 µM in assay [6]; 25.1 µM in assay [7]; 0.0631 µM in assay [2]. Besides, the IC50 in assay [3] is 0.158 µM.

For `CN(C)CCc1cn(Cc2ccc(C(=O)NO)cc2)c2ccccc12`, the IC50 in assay [1] is 0.02 µM; in assay [3], 0.0251 µM.

In the case of `CC(C)(C)OC(=O)Nc1ccc(-c2cc(C(=O)NCCCCCCC(=O)NO)no2)cc1`, the IC50 in assay [1] was 0.316 µM; in assay [3] it was 0.794 µM.

With `CN(C)Cc1nn(Cc2ccc(C(=O)NO)cc2)c2ccccc12`, the IC50 in assay [4] was 0.794 µM; in assay [5], 1.26 µM; in assay [1], 0.02 µM; in assay [6], 0.794 µM; in assay [7] it was 7.94 µM; in assay [2] it was 0.126 µM.

For the compound `CN1CCCC1c1cn(Cc2ccc(C(=O)NO)cc2)c2ccccc12` (racemic), the IC50 in assay [4] was 0.398 µM; in assay [5] it was 0.316 µM; in assay [1], 0.00501 µM; in assay [6] it was 0.158 µM; in assay [7], 2 µM; in assay [2], 0.126 µM. For the same compound, the concentration for half-maximal inhibition (IC50) in assay [3] was 0.00501 µM.

As for `CC(C)(C)c1cc2ccccc2n1Cc1ccc(C(=O)NO)cc1`, the IC50 is 5.01 µM in assay [1], 2 µM in assay [2] and over 39.8 µM in assay [3]. Further, the inhibition entry in assay [8] was “Active”.

`C#Cc1cccc(Nc2ncnc3cc(OC)c(OCCCCCCC(=O)NO)cc23)c1` [CUDC-101]: the IC50 was 0.126 µM in assay [1] and 0.398 µM in assay [3].

`O=C(NO)c1ccc(CC(=O)N(CCO)c2ccccc2)cc1`: the IC50 in assay [1] was 0.0794 µM; in assay [3] it was 0.316 µM.

Turning to `CC(C)(C)OC(=O)NCc1cn(Cc2ccc(C(=O)NO)cc2)c2ccccc12`, the IC50 in assay [1] was 0.158 µM; in assay [2] it was 0.0794 µM; in assay [3], 0.251 µM.

With `CN(C)Cc1cn(Cc2ccc(C(=O)NO)cc2)c2ccccc12`, the IC50 in assay [4] is 0.398 µM; in assay [5] it was 1 µM; in assay [1], 0.00501 µM; in assay [6], 0.631 µM; in assay [7] it was 6.31 µM; in assay [2], 0.158 µM. In addition, the IC50 in assay [3] is 0.00398 µM.

Turning to `O=C(CCCCCCNC(=O)c1cnc(N(c2ccccc2)c2ccccc2)nc1)NO` [RICOLINOSTAT], the IC50 in assay [1] is 0.126 µM; in assay [3], 1.58 µM.

Consider `O=C(NO)c1ccc(Cn2c3ccccc3c3ccccc32)cc1`, for which the IC50 in assay [1] is 2 µM; in assay [2], 0.0398 µM; in assay [3], 3.98 µM.
